Experimental data published in ChEMBL document CHEMBL3779845, “Synthesis and antitumor activity evaluation of a novel combi-nitrosourea prodrug: Designed to release a DNA cross-linking agent and an inhibitor of O(6)-alkylguanine-DNA alkyltransferase” (Bioorg Med Chem, 2016).

How the values were obtained:
[1] = Drug level in MEM-EBSS treated with 3-(3-(((2-Amino-9H-purin-6-yl)oxy)methyl)benzyl)-1-(2-chloroethyl)-1-nitrosourea by HPLC-UV analysis; type: physicochemical
Method in brief: (§1)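 Stock dissolved in minimal DMSO, diluted into PBS (pH 7.4) or MEM-EBSS containing 10% FBS plus penicillin/streptomycin to 0.1 mM final. Incubated at 37 °C, with aliquots taken at set times over 8 h and frozen. Medium samples were deproteinized with an equal volume of acetonitrile and centrifuged. Analysis by HPLC-UV on C18, eluting 50% 50 mM ammonium acetate pH 4.5 / 50% methanol at 1.0 mL/min.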

[2] = Retention time of the compound in PBS/MEM-EBSS treated with 3-(3-(((2-Amino-9H-purin-6-yl)oxy)methyl)benzyl)-1-(2-chloroethyl)-1-nitrosourea by HPLC-UV analysis; type: physicochemical; conditions: buffer; method in brief: as §1
[3] = Drug level in PBS treated with 3-(3-(((2-Amino-9H-purin-6-yl)oxy)methyl)benzyl)-1-(2-chloroethyl)-1-nitrosourea by HPLC-UV analysis; type: physicochemical; conditions: buffer; method in brief: as §1
[4] = Cytotoxicity against human SF-767 cells expressing moderate level of AGT assessed as cell survival after 24 hrs by CCK8 assay; conditions: SF767, 24 h
Calf thymus DNA [5] = assay: Induction of dG-dC cross linking in calf thymus DNA after 12 hrs by HPLC-ESI-MS/MS analysis; type: nucleic-acid assay; conditions: Bos taurus
Method in brief: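 Calf thymus DNA at 1 mg/mL in buffer (10 mM Tris, 50 mM NaCl, 50 mM Na2HPO4, pH 7.4) was treated with 0.1, 0.2 or 0.4 mM final for 12 h at 37 °C, then ethanol-precipitated. Digestion with DNase I, S1 nuclease, CIAP and phosphodiesterase I, spiked with 15N3-dG-dC internal standard. Isotope-dilution HPLC-ESI-MS/MS (SRM, positive mode), reported as fmol/mg DNA, mean ± SD of triplicates.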

[6] = Cytotoxicity against human SF126 cells expressing low level of AGT assessed as cell survival after 24 hrs by CCK8 assay; type: functional, cell-based; conditions: SF-126, 24 h
Method in brief: (§2)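 Glioma cells kept in MEM-EBSS with 10% FBS, 37 °C, 5% CO2. Seeded 5000 cells/well, grown 24 h, then 24 h drug exposure over a range of concentrations. Read-out: CCK8 (10%, 3 h), A450. Survival % = (A_drug−A_blank)/(A_control−A_blank)×100. Mean ± SD of at least three independent experiments. DMSO or ethanol vehicle kept below 0.1%.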

[7] = Retention time of the compound in PBS/MEM-EBSS by HPLC-UV analysis; type: physicochemical; conditions: buffer; method in brief: as §1
SF-126 = assay: Potency index, ratio IC50 of ACNU to ratio IC50 of compound for human SF126 cells expressing low level of AGT; type: functional
[8] = Cytotoxicity against human SF763 cells expressing high level of AGT assessed as cell survival after 24 hrs by CCK8 assay; type: functional, cell-based; conditions: SF763, 24 h; method in brief: as §2
[9] = Induction of dG-dC cross linking in human SF763 cells expressing high level of AGT assessed as level of dG-dC cross link per mg of DNA at 0.2 mM after 12 hrs by HPLC-ESI-MS/MS analysis; type: functional
Method in brief: (§3)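 SF763 glioma cells (mer+, 119 fmol AGT/10^6 cells) in MEM-EBSS/10% FBS were grown to about 90% confluence and exposed for 12 h. DNA was isolated by proteinase K/RNase/phenol-chloroform, then digested with four enzymes and spiked with 15N3-dG-dC. Isotope-dilution HPLC-ESI-MS/MS; dG-dC given as fmol per mg DNA, with DNA estimated from dGuo content. Mean ± SD of triplicates.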

Calf thymus DNA [10] = assay: Induction of dG-dC cross linking in calf thymus DNA assessed as level of dG-dC cross link per mg of DNA at 0.4 mM after 12 hrs by HPLC-ESI-MS/MS analysis; type: nucleic-acid assay; conditions: Bos taurus
Method in brief: (§4)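 CT DNA at 1 mg/mL in buffer (10 mM Tris, 50 mM NaCl, 50 mM Na2HPO4, pH 7.4) was given the compound from a DMSO solution and incubated 12 h at 37 °C. DNA was ethanol-precipitated and digested (DNase I, S1 nuclease, alkaline phosphatase, phosphodiesterase I), with 15N3-dG-dC internal standard at 9.6 nM final. Quantitation by isotope-dilution HPLC-ESI-MS/MS in positive SRM mode. Results given as fmol/mg DNA, mean ± SD of triplicates.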

[11] = Induction of dG-dC cross linking in human SF763 cells expressing high level of AGT assessed as level of dG-dC cross link per mg of DNA at 0.1 mM after 12 hrs by HPLC-ESI-MS/MS analysis; type: functional; method in brief: as §3
[12] = Half life of compound in MEM-EBSS by HPLC-UV analysis in presence of 10% fetal bovine serum; type: physicochemical; conditions: cattle, MEM-EBSS with 10% fetal bovine serum; method in brief: as §1
[13] = Half life of compound in PBS by HPLC-UV analysis
[14] = Induction of dG-dC cross linking in human SF763 cells expressing high level of AGT assessed as level of dG-dC cross link per mg of DNA at 0.4 mM after 12 hrs by HPLC-ESI-MS/MS analysis; type: functional; method in brief: as §3
Calf thymus DNA [15] = assay: Induction of dG-dC cross linking in calf thymus DNA assessed as level of dG-dC cross link per mg of DNA at 0.1 mM after 12 hrs by HPLC-ESI-MS/MS analysis; type: nucleic-acid assay; conditions: Bos taurus; method in brief: as §4
Calf thymus DNA [16] = assay: Induction of dG-dC cross linking in calf thymus DNA assessed as level of dG-dC cross link per mg of DNA at 0.2 mM after 12 hrs by HPLC-ESI-MS/MS analysis; type: nucleic-acid assay; conditions: Bos taurus; method in brief: as §4
[17] = Cytotoxicity against human SF763 cells expressing high level of AGT assessed as cell death after 24 hrs by CCK8 assay; type: functional; method in brief: as §2
[18] = Cytotoxicity against human SF-767 cells expressing high level of AGT assessed as cell death after 24 hrs by CCK8 assay; type: functional; method in brief: as §2
[19] = Cytotoxicity against human SF126 cells expressing low level of AGT assessed as cell death after 24 hrs by CCK8 assay; type: functional, SF-126; method in brief: as §2
[20] = Cytotoxicity against human SF-767 cells expressing moderate level of AGT assessed as cell survival after 24 hrs by CCK8 assay in presence of O6-BG; conditions: SF767, 24 h
[21] = Cytotoxicity against human SF763 cells expressing high level of AGT assessed as cell survival after 24 hrs by CCK8 assay in presence of O6-BG; type: functional, cell-based; conditions: SF763, 24 h
Method in brief: (§5)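 Cells were seeded at 5000 cells/well and grown 24 h. They were pretreated 2 h with O6-BG at 20 µM final, then switched to fresh medium holding ACNU or BCNU at various concentrations for 24 h. Read-out: CCK8 (10%, 3 h), absorbance 450 nm. Survival expressed relative to untreated cells after blank subtraction. Mean ± SD, ≥3 independent experiments.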

[22] = Cytotoxicity against human SF126 cells expressing low level of AGT assessed as cell survival after 24 hrs by CCK8 assay in presence of O6-BG; type: functional, cell-based; conditions: SF-126, 24 h; method in brief: as §5
[23] = Half life of compound in serum containing medium; type: ADME
Method in brief: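 Compound at 0.1 mM final (from DMSO stock) in MEM-EBSS with 10% FBS, penicillin/streptomycin, incubated 37 °C up to 8 h. Aliquots precipitated with equal volume acetonitrile, centrifuged, supernatant run on HPLC-UV. C18 column, 50% 50 mM ammonium acetate pH 4.5 / 50% methanol, 1.0 mL/min. Half-life read from degradation curve.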

In the case of `Nc1nc(OCc2cccc(CN=C=O)c2)c2nc[nH]c2n1`, the Drug metabolism [1] is reported as “metabolite_detected”, the Retention_time [2] is reported as 16.25 min and the Drug metabolism [3] is reported as “metabolite_detected”.
In the case of `Nc1nc(OCc2cccc(CNC(=O)N(CCCl)N=O)c2)c2nc[nH]c2n1`, the IC50 [4] is reported as 25 µM, the Activity (Calf thymus DNA [5]) is reported as “Dose-dependent effect” and the IC50 [6] is reported as 50 µM. For the same compound, the Retention_time [7] was 23.93 min, the “Ratio IC50” value (SF-126) was over 6 and the IC50 [8] was 35 µM. The Activity [9] was 713 fmol, the Activity (Calf thymus DNA [10]) was 10300 fmol and the Activity [11] was 267 fmol. The half-life [12] was 18 min, the half-life [13] was 30 min and the Activity [14] was 787 fmol. For the same compound, the Activity (Calf thymus DNA [15]) was 3880 fmol and the Activity (Calf thymus DNA [16]) was 6100 fmol.
For `NCc1cccc(COc2nc(N)nc3nc[nH]c23)c1`, the Drug metabolism [1] was “metabolite_detected”, the mortality [17] was under 3% and the Retention_time [2] was 13.85 min. The mortality [18] was under 3%, the Drug metabolism [3] was “metabolite_detected” and the mortality [19] was under 3%.
In the case of `O=NN(CCCl)C(=O)NCCCl` [CARMUSTINE], the IC50 [20] is reported as 30 µM, the IC50 [4] is reported as 45 µM and the IC50 [6] is reported as 20 µM. It also gave an IC50 [8] of 100 µM, an Activity [9] of 224 fmol and an Activity (Calf thymus DNA [10]) of 24300 fmol. For the same compound, the Activity [11] was 145 fmol, the IC50 [21] was 55 µM and the IC50 [22] was 25 µM. For the same compound, the Activity [14] was 342 fmol, the Activity (Calf thymus DNA [15]) was 6160 fmol and the half-life [23] was 15 min. The Activity (Calf thymus DNA [16]) was 13600 fmol.
In the case of `Cc1ncc(CNC(=O)N(CCCl)N=O)c(N)n1` [NIMUSTINE], the IC50 [20] is reported as 400 µM, the IC50 [4] is reported as 500 µM and the IC50 [6] is reported as 320 µM. It also gave an IC50 [8] of over 1000 µM, an Activity [9] of 447 fmol and an Activity (Calf thymus DNA [10]) of 34900 fmol. For the same compound, the Activity [11] was 172 fmol, the IC50 [21] was 1000 µM and the IC50 [22] was 310 µM. It also gave an Activity [14] of 568 fmol, an Activity (Calf thymus DNA [15]) of 8750 fmol and an Activity (Calf thymus DNA [16]) of 16800 fmol.
